Screening data from PubChem BioAssay.
SDO1 yeast rescue: growth rescue of sdo1-depleted yeast, primary screen, S. cerevisiae, bone marrow failure model; S. cerevisiae sdo1-depleted JHY4D growth rescue, OD600 30 h; stronger effect = higher value; pdr5 snq2 efflux-pump mutant strain; z-score at 10 µM; 140,000 tested, 0.21% active;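 active = z-score above 3 at both the 24 hr and the 30 hr optical density reads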
RAM network inh: inhibitors of the yeast RAM network, primary screen, dse1pr::URA3 reporter, 5-FOA selection | S. cerevisiae dse1pr::URA3 reporter, 5-FOA growth OD615, 2 d; analog-sensitive cbk1-as2 kinase mutant strain | inhibition, % at 50 µM | 190,000 tested, 1.8% active;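 active = inhibition above a set limit, 3 SD over mean compound inhibition, cut at about 8.4% in these data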;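 also: inhibition rescues growth on 5-FOA so higher OD means more RAM inhibition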
BB579 growth dn: growth inhibitors of yeast BB579 in restrictive medium, primary screen, yeast lifespan-shortening project, S. cerevisiae | OD615, 48 h | inhibition, % at 10 µM | 140,000 tested, 0.51% active | AID 804, 2007;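 active = inhibition above a set limit, 3 SD over the mean compound inhibition, cut at about 44% in these data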
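System: Saccharomyces cerevisiae DeaD strain BB579, replicative lifespan model yeast. Buffer or medium: restrictive glucose-based CSMM-D medium. Doses: one dose, 10 µM compound with 0.25% DMSO. Timing: 4 h preincubation and 48 h exposure at 30 °C. Detection: turbidity as optical density at 615 nm. Benchmarks: amphotericin B 10 µg/mL, positive.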
Yeast life ext: compounds extending yeast replicative lifespan, primary screen, S. cerevisiae, OD615; S. cerevisiae growth with nicotinamide; deaD strain in restrictive glucose medium; inhibition of the nicotinamide effect, % at 10 µM; 130,000 tested, 0.68% active; AID 775, 2007;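 active = inhibition above a set limit, placed 3 SD over the median of all compounds, cut at about 26% in these data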
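Test system: DeaD-strain S. cerevisiae / Buffer or medium: restrictive glucose medium / Also added: nicotinamide 1.5 mM / Doses: one concentration, 10 µM, DMSO 0.25% / Schedule: 48 h at 30 °C / Signal: OD615 measurement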
RAM efflux-def: 5-FOA growth of efflux-deficient control yeast, dose response, counter-screen for RAM network inhibitor project, S. cerevisiae, OD615 | shares compounds with RAM network inh | S. cerevisiae efflux-deficient reporter strain, 5-FOA growth OD615, 2 days | max inhibition, % | 1,200 tested, under 10 active | AID 1305, 2008; call rule not given here
Of the large screens only hits and unclear results are named; the others gave an inactive call (follow-up assays come after a bar, where shown). In the library only some 2.7% were active in any assay of this set; here they are far more common.

Clc1ccccc1-c1ncnc2ccc(Br)cc12	none (no result: SDO1 yeast rescue, BB579 growth dn, Yeast life ext)
O=C(CN1C(=O)NC2(CCOc3ccccc32)C1=O)Nc1cccc(Cl)c1 (stereo not drawn)	none (no result: SDO1 yeast rescue, BB579 growth dn, Yeast life ext)
CCOc1nc(-c2ccncc2)nc2ccccc12	none
Cc1ccc(Cn2nc(C)c(NC(=O)c3nn(C)cc3Cl)c2C)cc1	none (no result: Yeast life ext)
CCCOc1ccc(/C=C2\SC(=S)N(CC3CCCO3)C2=O)cc1 (stereo not drawn)	RAM network inh 17 | RAM efflux-def inactive
CCC(C)COC(=O)C(C#N)c1nc2ccccc2nc1N1CCCCC1 (stereo not drawn)	RAM network inh 18 | RAM efflux-def inactive
O=C(OCc1ccccc1F)c1ccc2c(c1)-c1ccccc1C2=O	RAM network inh 13 | RAM efflux-def inactive
O=C(/C=C/c1ccccc1)n1cnnc1SC/C=C/c1ccccc1	RAM network inh 12 | RAM efflux-def inactive
CCN(CC)S(=O)(=O)c1cccc(-c2nnc(SC(C)C(=O)NCCC3=CCCCC3)o2)c1 (stereo not drawn)	RAM network inh 14 | RAM efflux-def inactive
CCCNS(=O)(=O)c1ccc(OCC(=O)Nc2ccc3c(c2)OCO3)cc1	none (no result: SDO1 yeast rescue, BB579 growth dn, Yeast life ext)
Cc1ccc(NC(=O)Cn2nc(C)c(S(=O)(=O)N(C)C)c2C)cc1	none (no result: SDO1 yeast rescue, BB579 growth dn, Yeast life ext)
Cc1ccc(Sc2nc3c(c(=O)[nH]c(=O)n3C)n2CCc2ccccc2)cc1	none
O=C(COC(=O)c1cc(-c2ccc(F)cc2)nc2ccccc12)NCC1CCCO1 (stereo not drawn)	none (no result: SDO1 yeast rescue, BB579 growth dn, Yeast life ext)
CSc1nnc(CNS(=O)(=O)c2ccc(Cl)cc2)n1C	none (no result: SDO1 yeast rescue, BB579 growth dn, Yeast life ext)
CCC(C)c1ccc(S(=O)(=O)N2CCN(C(C)CC(=O)O)CC2)cc1 (stereo not drawn)	none (no result: SDO1 yeast rescue, BB579 growth dn, Yeast life ext)
CCCCCCOC(=O)C(C#N)c1nc2ccccc2nc1N1CCCCC1 (stereo not drawn)	RAM network inh 24 | RAM efflux-def inactive
CCN(CC)S(=O)(=O)c1ccc(NC(=O)CCC2CCCCC2)cc1	RAM network inh 12 | RAM efflux-def inactive
COc1ccc(/C=C/C(=O)c2ccc(OC)cc2OC)c(OC)c1	RAM network inh 14 (no result: SDO1 yeast rescue, BB579 growth dn, Yeast life ext) | RAM efflux-def inactive
Cc1ccc(/C=C2/Sc3ccccc3N(CC(=O)NCCCOC(C)C)C2=O)cc1	RAM network inh 13 | RAM efflux-def inactive
N#Cc1cc(-c2ccc(Cl)cc2)cnc1Sc1ccc(F)cc1	RAM network inh 12 | RAM efflux-def inactive
CN(C)S(=O)(=O)N1CCC(c2ccc(F)cc2)C(COc2ccc3c(c2)OCO3)C1 (stereo not drawn)	RAM network inh 17 | RAM efflux-def inactive
Cc1cc(C)c(C)c(S(=O)(=O)N2CCCCC2C(=O)O)c1C (stereo not drawn)	none (no result: SDO1 yeast rescue, BB579 growth dn, Yeast life ext)
CSc1nc(SCC(=O)NCc2ccco2)c2c3c(sc2n1)COC(C)(C)C3	none
COc1cc(/C=N/Nc2ccc(Cl)cc2)ccc1OC(=O)c1cccs1	RAM network inh 12 | RAM efflux-def inactive
CCC(C)NS(=O)(=O)c1ccc(S(=O)(=O)N(CCc2ccc(OC)c(OC)c2)Cc2cccs2)cc1 (stereo not drawn)	RAM network inh 15 | RAM efflux-def inactive
COc1cccc(N/C(SCc2ccccc2Cl)=C(/C#N)C(=O)NCc2cccs2)c1	RAM network inh 16 | RAM efflux-def inactive
Cc1ccc(C(=O)Nc2ccc(C(=O)O)cc2)cc1S(=O)(=O)NCc1ccccc1	RAM network inh 13 (no result: SDO1 yeast rescue, BB579 growth dn, Yeast life ext) | RAM efflux-def inactive
C=CCN(CC=C)C(=S)NC(=O)Cc1cccc2ccccc12	none (no result: SDO1 yeast rescue, BB579 growth dn, Yeast life ext)
O=C(/C=C/c1cccs1)c1ccc(Br)cc1	none
CCOC(=O)C1=C(Cc2ccc(OC)cc2)C(=O)c2ccccc2C1=O	RAM network inh 12 | RAM efflux-def inactive
O=C(CSCc1ccccc1)Nc1cccc(C(=O)Nc2ccccc2C(=O)O)c1	RAM network inh 13 | RAM efflux-def inactive
CS(=O)(=O)N(CC(O)CON=C1c2ccccc2-c2ccccc21)c1ccc(F)cc1 (stereo not drawn)	none
COc1cccc(NC(=O)N(Cc2ccco2)C(C)c2cccs2)c1 (stereo not drawn)	none
CCCOc1ccc(/C=C/C(=O)Nc2ccc([N+](=O)[O-])cc2)cc1	RAM network inh 13 | RAM efflux-def inactive
O=C(Nc1ccn(Cc2ccccc2F)n1)c1ccc(COc2ccc(Br)cc2)cc1	RAM network inh 16 | RAM efflux-def inactive
Nc1c(S(=O)(=O)c2cccs2)c2nc3ccccc3nc2n1CCc1ccccc1	none
COc1ccc(CCNC(=O)CCNS(=O)(=O)c2cccc(Cl)c2)cc1OC	none (no result: SDO1 yeast rescue, BB579 growth dn, Yeast life ext)
O=C(COC(=O)c1cc(=O)[nH]c(=O)[nH]1)Nc1cccc(S(=O)(=O)N2CCOCC2)c1	none (no result: SDO1 yeast rescue, BB579 growth dn, Yeast life ext)
Cc1ccc(C)c(NC(=O)c2ccccn2)c1	none
COc1ccccc1NS(=O)(=O)c1cc(NC(=O)c2ccc3c(c2)OCCO3)ccc1C	none
COc1ccc(CCNC(=O)c2ccc(-c3ccc([N+](=O)[O-])cc3Cl)o2)cc1	RAM network inh 13 | RAM efflux-def inactive
CCOC(=O)C1=C(O)/C(=C/c2cc(OC)c(O)c(OC)c2)SC1=Nc1ccc(OC)cc1	RAM network inh 16 | RAM efflux-def inactive
Cc1nnc(SC/C=C/c2ccccc2)n(N)c1=O	none (no result: SDO1 yeast rescue, BB579 growth dn, Yeast life ext)
COc1ccccc1-c1ccc(SCc2ccc([N+](=O)[O-])cc2)nn1	RAM network inh 14 (no result: SDO1 yeast rescue, BB579 growth dn, Yeast life ext) | RAM efflux-def inactive
C=CCN(CC=C)S(=O)(=O)c1ccc(NC(=S)NC(=O)c2ccc(-c3ccccc3)cc2)cc1	RAM network inh 17 | RAM efflux-def inactive
Cn1c(=O)[nH]c(=O)c2c1nc(Sc1ccccc1)n2CCc1ccccc1	none | RAM efflux-def inactive
O=C(CSCc1ccc(Cl)cc1)Nc1cccc(C(=O)Nc2ccccc2C(=O)O)c1	RAM network inh 14 | RAM efflux-def inactive
CCOC(=O)CC(=O)CSc1nc(N)c(C#N)c(-c2ccc(Cl)cc2)c1C#N	RAM network inh 13 | RAM efflux-def inactive
CSc1nnc2c3ccccc3c3ccccc3c2n1	RAM network inh 13 | RAM efflux-def inactive
COc1cccc(NC(=S)N(Cc2ccc(Cl)cc2)Cc2ccc(C(=O)O)cc2)c1	RAM network inh 14 (no result: SDO1 yeast rescue, BB579 growth dn, Yeast life ext) | RAM efflux-def inactive
O=C(Cc1nn[nH]n1)c1ccccc1O	none
COc1ccc(OC)c(/C=C/C(=O)c2ccc(Cl)cc2)c1	RAM network inh 13 | RAM efflux-def inactive
COc1ccc(/C=C2\SC(=S)N(NC(=O)c3ccncc3)C2=O)cc1OC	none (no result: SDO1 yeast rescue, BB579 growth dn, Yeast life ext)
COc1ccc(CCN(Cc2cccs2)S(=O)(=O)c2ccc(-n3cnnn3)cc2)cc1OC	none
NS(=O)(=O)c1ccc(Oc2ccc(S(N)(=O)=O)cc2)cc1	none (no result: SDO1 yeast rescue, BB579 growth dn, Yeast life ext)
CCN(CC)CCNC(=O)c1cccc(NC(=O)C(=O)c2ccccc2NC(C)=O)c1	none (no result: SDO1 yeast rescue, BB579 growth dn, Yeast life ext)
CCOC(=O)c1ccc(COC(=O)CNS(=O)(=O)c2ccccc2)cc1	none (no result: SDO1 yeast rescue, BB579 growth dn, Yeast life ext)
